Experimental findings from PubChem BioAssay AID602220 (Southern Research Specialized Biocontainment Screening …, 2012) are described below.

In the assay the target is M17 leucyl aminopeptidase (Plasmodium falciparum 3D7). The assay can be described thus: PfM17LAP leucine aminopeptidase inhibitors, dose response, counter-screen for PfM18AAP inhibitor project, biochemical, QFRET, set 2 (AID 602220). The settings on record: recombinant PfM17LAP, H-Leu-NHMec fluorogenic cleavage; for inhibition: at 100 µM (top of the series). In a few lines:
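Compound: 10 points, 1:2 steps, 100–0.2 µM | System: Recombinant PfM17LAP enzyme | Control set: Full reaction and no-enzyme background wells | Replicates: Triplicate | Incubation: 90 min reaction, room temperature | Medium: 50 mM Tris-HCl buffer pH 7.5 with 2 mM CoCl2 | Technique: Fluorescence, ex 370/em 460 nm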

Active and inactive are the calls of the source.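 Rule for the calls: active = at least 30% inhibition of the enzyme at any tested dose; inactive = the rest.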

With `COc1ccc(CCNC(c2ccccc2)c2ccccc2)cc1OC`, the inhibition result was “inactive”.
Turning to `Oc1ccc(-c2csc(Nc3ncccn3)n2)cc1O`, the half-inhibitory concentration (IC50) is 12.3 µM.
With `CCc1ccc(NC(=O)Cc2nc(-c3ccc(O)c(O)c3)cs2)cc1`, the IC50 is 57.8 µM.
As for `Oc1ccc(-c2csc(NC3CCCC3)n2)cc1O`, the half-inhibitory concentration (IC50) was 29.8 µM.
Consider `Oc1ccc(CCNc2ccnc3ccccc23)cc1O`, for which the half-maximal inhibitory concentration (IC50) was 30.1 µM.
On to `COc1ccc(CCCN2CCN(C)CC2)cc1OC`, for which the inhibition entry was “inactive”.
In the case of `CN1CCN(c2nc(-c3ccc(O)c(O)c3)cs2)CC1`, the IC50 is 29.4 µM.
As for `CN1CCN(CCc2ccc(O)c(O)c2)CC1`, the concentration for half-maximal inhibition (IC50) is 94.3 µM.
On the same count and under the same terms, to `CN1CCN(CCCc2ccc(O)c(O)c2)CC1` belongs 73.8 µM; to `Oc1ccc(CCNc2c3ccccc3nc3ccccc23)cc1O`, 14.2 µM.
